Calls of active or inactive are those of the source. The rule behind the calls is not given here.
Tests used:
[1] = target: T1, Peroxisome proliferator-activated receptor alpha (Homo sapiens, UniProt Q07869); test: Agonist activity at human PPARalpha transfected in COS-7 cells assessed luciferase activity measured after 24 hrs by cell based luciferase transactivation assay; conditions: read-out: EC50
T1 sequence (Q07869 whole entry): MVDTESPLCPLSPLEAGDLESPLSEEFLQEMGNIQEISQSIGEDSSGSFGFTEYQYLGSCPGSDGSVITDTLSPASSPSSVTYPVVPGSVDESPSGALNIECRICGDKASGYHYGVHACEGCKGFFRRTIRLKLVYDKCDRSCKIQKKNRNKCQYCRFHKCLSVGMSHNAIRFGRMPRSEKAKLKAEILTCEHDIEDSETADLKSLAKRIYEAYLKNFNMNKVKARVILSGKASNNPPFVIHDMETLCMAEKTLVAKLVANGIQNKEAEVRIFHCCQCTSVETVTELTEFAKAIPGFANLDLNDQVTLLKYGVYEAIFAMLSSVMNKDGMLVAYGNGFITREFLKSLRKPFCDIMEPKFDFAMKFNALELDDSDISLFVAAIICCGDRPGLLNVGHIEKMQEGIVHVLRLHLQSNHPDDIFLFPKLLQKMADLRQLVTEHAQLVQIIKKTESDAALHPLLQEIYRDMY
How it was run: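 Transient transfection of COS-7 cells with human PPARα, PPARγ or PPARδ plus luciferase reporter; constitutive Renilla luciferase also read. Three or more independent experiments in triplicate (N ≥ 9).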

[2] = target: T2, Peroxisome proliferator-activated receptor alpha (Homo sapiens) (UniProt Q07869); test: Agonist activity at human PPARalpha transfected in COS-7 cells assessed maximum luciferase activity measured after 24 hrs by cell based luciferase transactivation assay relative to gemfibrozil; conditions: filed as agonist
T2 sequence (whole entry): T1 sequence (Q07869 whole entry)
How it was run: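 Transient transfection of COS-7 cells with human PPARα, PPARγ or PPARδ plus luciferase reporter; constitutive Renilla luciferase also read. […] Three or more independent experiments in triplicate (N ≥ 9).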

Mesenchymal stem cells [3] = test: Induction of osteogenesis differentiation in human Mesenchymal stem cells at 1 uM incubated for 21 days by Alizarin Red S staining-based microscopic analysis; format: functional, cell-based; conditions: time 21.0 day
Mesenchymal stem cells [4] = test: Induction of adipogenesis differentiation in human Mesenchymal stem cells at 1 uM incubated for 21 days by […] staining-based microscopic analysis; format: functional, cell-based; conditions: time 21.0 day
Mesenchymal stem cells [5] = test: Induction of adipogenesis differentiation in human Mesenchymal stem cells at 10 uM incubated for 21 days by […] staining-based microscopic analysis; format: functional, cell-based; conditions: time 21.0 day
Mesenchymal stem cells [6] = test: Induction of adipogenesis differentiation in human Mesenchymal stem cells at 20 uM incubated for 21 days by […] staining-based microscopic analysis; format: functional, cell-based; conditions: time 21.0 day
Mesenchymal stem cells [7] = test: Induction of osteogenesis differentiation in human Mesenchymal stem cells at 10 uM incubated for 21 days by Alizarin Red S staining-based microscopic analysis; format: functional, cell-based; conditions: time 21.0 day
Mesenchymal stem cells [8] = test: Induction of osteogenesis differentiation in human Mesenchymal stem cells at 20 uM incubated for 21 days by Alizarin Red S staining-based microscopic analysis; format: functional, cell-based; conditions: time 21.0 day
[9] = target: T3, Peroxisome proliferator-activated receptor delta (Homo sapiens, UniProt Q03181); test: Agonist activity at human PPARdelta transfected in COS-7 cells assessed luciferase activity measured after 24 hrs by cell based luciferase transactivation assay
T3 sequence (Q03181 whole entry): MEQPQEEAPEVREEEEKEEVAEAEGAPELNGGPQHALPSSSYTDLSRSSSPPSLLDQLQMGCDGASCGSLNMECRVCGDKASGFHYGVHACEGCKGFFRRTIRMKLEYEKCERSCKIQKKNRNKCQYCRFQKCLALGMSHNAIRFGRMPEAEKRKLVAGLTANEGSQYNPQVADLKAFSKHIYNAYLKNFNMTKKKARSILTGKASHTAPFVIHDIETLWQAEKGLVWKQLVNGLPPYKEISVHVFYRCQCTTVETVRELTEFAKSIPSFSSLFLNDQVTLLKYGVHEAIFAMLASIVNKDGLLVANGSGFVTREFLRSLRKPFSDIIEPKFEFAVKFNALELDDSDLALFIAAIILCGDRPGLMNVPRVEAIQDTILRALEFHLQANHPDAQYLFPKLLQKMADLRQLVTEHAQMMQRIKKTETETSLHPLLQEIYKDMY

[10] = target: T4, Peroxisome proliferator-activated receptor gamma (Homo sapiens, UniProt P37231); test: Agonist activity at human PPARgamma transfected in COS-7 cells assessed luciferase activity measured after 24 hrs by cell based luciferase transactivation assay
T4 sequence (P37231 whole entry): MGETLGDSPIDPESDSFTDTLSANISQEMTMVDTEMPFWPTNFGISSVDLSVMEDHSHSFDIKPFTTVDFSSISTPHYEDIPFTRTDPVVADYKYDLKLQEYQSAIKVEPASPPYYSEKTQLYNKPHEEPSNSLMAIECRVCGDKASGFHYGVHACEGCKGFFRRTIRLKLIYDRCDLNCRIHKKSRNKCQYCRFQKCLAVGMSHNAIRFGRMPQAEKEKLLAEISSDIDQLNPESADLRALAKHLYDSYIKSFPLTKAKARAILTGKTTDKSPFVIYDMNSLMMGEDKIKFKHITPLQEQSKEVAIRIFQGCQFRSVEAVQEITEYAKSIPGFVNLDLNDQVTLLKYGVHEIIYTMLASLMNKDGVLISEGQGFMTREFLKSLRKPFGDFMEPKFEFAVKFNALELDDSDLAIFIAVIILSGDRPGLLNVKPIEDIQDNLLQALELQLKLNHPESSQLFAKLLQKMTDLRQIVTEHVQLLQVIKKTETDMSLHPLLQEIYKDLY

Mus musculus [11] = test: Antiosteoporotic activity against OVX-induced bone loss C57BL/6 mouse model assessed as increase in trabecular bone density at 10 mg/kg, po for 6 weeks by microcomputed tomography method relative to sham treated control; format: functional, organism-based
How it was run: (§1)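 Female C57BL/6 mice ovariectomized at 12 weeks of age; sham-operated group kept ovaries intact. After recovery, daily oral gavage of compound or vehicle for 6 weeks, sacrifice at 22 weeks of age. Distal femur trabecular structure analysed by micro-computed tomography, including bone volume/total volume, compared with sham mice; GW0742 as positive control.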

Mus musculus [12] = test: Antiosteoporotic activity against OVX-induced bone loss C57BL/6 mouse model assessed as increase in ratio of bone volume to total volume at 10 mg/kg, po for 6 weeks by microcomputed tomography method relative to sham treated control; format: functional, organism-based; how it was run: as §1
[13] = Glutathione reactivity at pH 7.4 assessed as compound remaining measured after 24 hrs by LC-MS/MS method; format: physicochemical; conditions: pH 7.4, 24 h
How it was run: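 Substrate incubated in triplicate with 10-fold excess glutathione in pH 7.4 phosphate buffer containing 50% methanol at 25 °C for up to 24 h. Substrate loss followed at several time points by LC-MS/MS, which also confirmed the structure of glutathione conjugates.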

[14] = Toxicity in OVX-induced bone loss C57BL/6 mouse model assessed as change in body weight at 10 mg/kg, po for 6 weeks; format: organism-based; conditions: in vivo, 1008 h
How it was run: (§2)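 OVX C57BL/6 females (surgery at 12 weeks, sham controls) dosed daily by oral gavage for 6 weeks. Gross toxicity monitored during dosing as weight, behaviour, eating and other habits versus controls.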

[15] = Toxicity in OVX-induced bone loss C57BL/6 mouse model assessed as change in behaviour at 10 mg/kg, po for 6 weeks; format: organism-based; conditions: in vivo, 1008 h; how it was run: as §2
[16] = Toxicity in OVX-induced bone loss C57BL/6 mouse model assessed as change in eating at 10 mg/kg, po for 6 weeks; format: organism-based; conditions: in vivo, 1008 h; how it was run: as §2
Mesenchymal stem cells [17] = test: Cytotoxicity against human Mesenchymal stem cells expressing human PPARdelta assessed as morphological changes at 50 uM by microscopy analysis; format: cell-based
[18] = system: COS-7 (Chlorocebus aethiops); test: Cytotoxicity against COS-7 cells expressing human PPARdelta assessed as morphological changes at lower concentration by microscopy analysis; conditions: monkey
Mus musculus [19] = test: Antiosteoporotic activity against OVX-induced bone loss C57BL/6 mouse model assessed as increase in microarchitectures at 10 mg/kg, po for 6 weeks by microcomputed tomography method relative to sham treated control; format: functional, organism-based; how it was run: as §1

Row | EC50 [1] | Emax [2] | EC50 [9] | EC50 ([10]; read-out: EC50) | Stability [13] | Structure (SMILES) | Activity (Mesenchymal stem cells [3]) | Activity (Mesenchymal stem cells [4]) | Activity (Mesenchymal stem cells [5]) | Activity (Mesenchymal stem cells [6]) | Activity (Mesenchymal stem cells [7]) | Activity (Mesenchymal stem cells [8]) | Activity (Mus musculus [11]) | Activity (Mus musculus [12]) | Activity [14] | Activity [15] | Activity [16] | EC50 ([10]; cos-7) | Activity (Mesenchymal stem cells [17]) | Activity [18] | Activity (Mus musculus [19])
1 | 11.8 µM | 110% |  |  |  | Cc1ccc(C)c(OCCCC(C)(C)C(=O)O)c1 [GEMFIBROZIL] |  |  |  |  |  |  |  |  |  |  |  |  |  |  | 
2 | 51.3 µM | 346% | 0.0959 µM | 13.2 µM | Stable | Cc1nc(-c2ccc(C(F)(F)F)c(F)c2)sc1COc1ccc(/C=C/C(=O)O)cc1 | Active | inactive | Active | inactive | Active | Active | Active | Active | Toxic | Toxic | Toxic |  |  |  | 
3 |  | > 120% |  |  |  | CN(CCOc1ccc(CC2SC(=O)NC2=O)cc1)c1ccccn1 (stereo unspecified) |  | Active | Active |  |  |  |  |  |  |  |  |  |  |  | 
4 | 17.7 µM | 338% | 0.535 µM | 17 µM |  | Cc1nc(-c2ccc(C(F)(F)F)cc2)sc1CSc1ccc(/C=C/C(=O)O)cc1 | Active | inactive | inactive |  | Active |  |  |  |  |  |  |  |  |  | 
5 | 6.01 µM | 377% | 1.22 µM |  |  | Cc1nc(-c2ccc(C(F)(F)F)cc2)sc1CNc1ccc(/C=C/C(=O)O)cc1 | Active | inactive | Active | Active | Active | Active |  |  |  |  |  |  |  |  | 
6 |  |  |  |  |  | CCCN(Cc1sc(-c2ccc(C(F)(F)F)cc2)nc1C)c1ccc(/C=C/C(=O)O)cc1 | Active | inactive | Active | Active | Active | inactive |  |  |  |  |  |  |  |  | 
7 |  |  |  |  |  | Cc1nc(-c2ccccc2)sc1CN(C)c1ccc(/C=C/C(=O)O)cc1 | Active | inactive | Active | Active | inactive | inactive |  |  |  |  |  |  |  |  | 
8 |  |  |  |  |  | Cc1nn(-c2ccc(C(F)(F)F)cc2)nc1CN(C)c1ccc(/C=C/C(=O)O)cc1 | Active | inactive | inactive | inactive | Active | Active |  |  |  |  |  |  |  |  | 
9 |  |  |  |  |  | Cc1cc(/C=C/C(=O)O)ccc1N(C)Cc1sc(-c2ccc(C(F)(F)F)cc2)nc1C | Active | inactive | inactive | inactive | Active | Active |  |  |  |  |  |  |  |  | 
10 |  |  |  |  |  | CCc1cc(N(C)Cc2sc(-c3ccc(C(F)(F)F)cc3)nc2C)ccc1/C=C/C(=O)O | Active | Active | Active | Active | Active | Active |  |  |  |  |  |  |  |  | 
11 | 0.947 µM | 44% | 0.199 µM | 24.7 µM | Stable | Cc1nc(-c2ccc(C(F)(F)F)cc2)sc1CN(C)c1ccc(/C=C/C(=O)O)cc1 | Active | inactive | Active | Active | Active | Active | Active | Active | Toxic | Toxic | Toxic |  | Toxic | Non-Toxic | Active
12 |  |  |  |  |  | Cc1nc(-c2cccc(C(F)(F)F)c2)sc1CSc1ccc(/C=C/C(=O)O)cc1 | Active | inactive | Active | Active | inactive | inactive |  |  |  |  |  |  |  |  | 

Row | Structure (SMILES) | EC50 [1] | Emax [2] | EC50 [9] | EC50 ([10]; read-out: EC50) | Stability [13] | Activity (Mesenchymal stem cells [3]) | Activity (Mesenchymal stem cells [4]) | Activity (Mesenchymal stem cells [5]) | Activity (Mesenchymal stem cells [6]) | Activity (Mesenchymal stem cells [7]) | Activity (Mesenchymal stem cells [8]) | Activity (Mus musculus [11]) | Activity (Mus musculus [12]) | Activity [14] | Activity [15] | Activity [16] | EC50 ([10]; cos-7) | Activity (Mesenchymal stem cells [17]) | Activity [18] | Activity (Mus musculus [19])
13 | Cc1nc(-c2ccc(C(F)(F)F)cc2)sc1COc1ccc(/C=C/C(=O)O)cc1 | 2.23 µM | 135% | 0.274 µM |  |  | Active | Active |  |  |  |  |  |  |  |  |  | Not Active | Toxic | Non-Toxic | 

— ChEMBL document CHEMBL5032493, “Synthesis and Evaluation of PPARδ Agonists That Promote Osteogenesis in a Human Mesenchymal Stem Cell Culture and in a Mouse Model of Human Osteoporosis” (J Med Chem, 2021)
